Values belong to the compound of their own block, whether it stands above or below them. Calls of active or inactive are those of the source. The calls are words filed in the database; no cut-off is given here.
Experiments:
[1] = target: T1, Metabotropic glutamate receptor 1 (Homo sapiens, UniProt Q13255); assay: Antagonist activity at human mGluR1 receptor expressed in CHO cell membranes assessed as inhibition of L-glutamate-induced calcium mobilization by FLIPR; type: functional, cell-based
Procedure, shortened: (§1)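 Human mGluR1a stably expressed in CHO cells; antagonism read as inhibition of the intracellular Ca2+ rise on FLIPR. IC50 is the mean of at least three independent determinations, each run in duplicate, reported ± SEM.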

[2] = target: Metabotropic glutamate receptor 5 (Homo sapiens, UniProt P41594); assay: Antagonist activity at human mGluR5 receptor expressed in CHO cell membranes assessed as inhibition of L-glutamate-induced calcium mobilization by FLIPR; type: functional, cell-based
[3] = Octanol to water distribution coefficient, log D at pH 7.4; type: physicochemical
[4] = Oral bioavailability in rat at 3 mg/kg; type: ADME, organism-based; details: in vivo
Procedure, shortened: (§2)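 Rats dosed orally at 3 mg/kg and intravenously at 1 mg/kg. Oral bioavailability (F), half-life and total plasma clearance were derived from the plasma profiles.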

[5] = Half life in rat at 3 mg/kg, po and 1 mg/kg, iv; type: ADME, organism-based; details: in vivo; procedure, shortened: as §2
[6] = Plasma clearance in rat at 3 mg/kg, po and 1 mg/kg, iv; type: ADME, organism-based; procedure, shortened: as §2
[7] = target: Metabotropic glutamate receptor 2 (Homo sapiens, UniProt Q14416); assay: Antagonist activity at human mGluR2 receptor expressed in CHO cell membranes assessed as inhibition of L-glutamate-induced calcium mobilization by FLIPR; type: functional, cell-based
[8] = target: Metabotropic glutamate receptor 8 (Homo sapiens, UniProt O00222); assay: Antagonist activity at human mGluR8 receptor expressed in CHO cell membranes assessed as inhibition of L-glutamate-induced calcium mobilization by FLIPR; type: functional, cell-based
[9] = target: Metabotropic glutamate receptor 1 (Rattus norvegicus, UniProt P23385); assay: Antagonist activity at rat mGluR1 receptor expressed in CHO cell membranes assessed as inhibition of L-glutamate-induced calcium mobilization by FLIPR; type: functional, cell-based
[10] = target: T1, Metabotropic glutamate receptor 1; assay: Antagonist activity at human mGluR1 receptor quisqualic acid binding site expressed in CHO cell membranes assessed as inhibition of L-glutamate-induced calcium mobilization by FLIPR; type: functional; procedure, shortened: as §1
[11] = Oral bioavailability in rat at 1 mg/kg; type: ADME, organism-based; details: in vivo
Procedure, shortened: (§3)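 Rats dosed orally at 1 mg/kg and intravenously at 0.3 mg/kg. Oral bioavailability, half-life and total plasma clearance were derived from the plasma profiles.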

[12] = Half life in rat at 1 mg/kg, po and 0.3 mg/kg, iv; type: ADME, organism-based; details: in vivo; procedure, shortened: as §3
[13] = Plasma clearance in rat at 1 mg/kg, po and 0.3 mg/kg, iv; type: ADME, organism-based; procedure, shortened: as §3
Rattus norvegicus [14] = assay: Antipsychotic-like effect in rat assessed as inhibition of MAP-induced prepulse inhibition at 1 mg/kg, po; type: functional, organism-based; design: dose 1 mg/kg
Procedure, shortened: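 Rat prepulse inhibition model of methamphetamine-induced disruption. Test article given orally at 1 mg/kg.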

Rattus norvegicus [15] = assay: Induction of catalepsy in rat at 30 mg/kg, po
Brain = assay: Drug uptake in mouse brain at 1 mg/kg, po after 30 mins; details: in vivo, 0.5 h
Mus musculus = assay: Plasma concentration in mouse at 1 mg/kg, po after 30 mins

T1 sequence (Q13255 whole entry): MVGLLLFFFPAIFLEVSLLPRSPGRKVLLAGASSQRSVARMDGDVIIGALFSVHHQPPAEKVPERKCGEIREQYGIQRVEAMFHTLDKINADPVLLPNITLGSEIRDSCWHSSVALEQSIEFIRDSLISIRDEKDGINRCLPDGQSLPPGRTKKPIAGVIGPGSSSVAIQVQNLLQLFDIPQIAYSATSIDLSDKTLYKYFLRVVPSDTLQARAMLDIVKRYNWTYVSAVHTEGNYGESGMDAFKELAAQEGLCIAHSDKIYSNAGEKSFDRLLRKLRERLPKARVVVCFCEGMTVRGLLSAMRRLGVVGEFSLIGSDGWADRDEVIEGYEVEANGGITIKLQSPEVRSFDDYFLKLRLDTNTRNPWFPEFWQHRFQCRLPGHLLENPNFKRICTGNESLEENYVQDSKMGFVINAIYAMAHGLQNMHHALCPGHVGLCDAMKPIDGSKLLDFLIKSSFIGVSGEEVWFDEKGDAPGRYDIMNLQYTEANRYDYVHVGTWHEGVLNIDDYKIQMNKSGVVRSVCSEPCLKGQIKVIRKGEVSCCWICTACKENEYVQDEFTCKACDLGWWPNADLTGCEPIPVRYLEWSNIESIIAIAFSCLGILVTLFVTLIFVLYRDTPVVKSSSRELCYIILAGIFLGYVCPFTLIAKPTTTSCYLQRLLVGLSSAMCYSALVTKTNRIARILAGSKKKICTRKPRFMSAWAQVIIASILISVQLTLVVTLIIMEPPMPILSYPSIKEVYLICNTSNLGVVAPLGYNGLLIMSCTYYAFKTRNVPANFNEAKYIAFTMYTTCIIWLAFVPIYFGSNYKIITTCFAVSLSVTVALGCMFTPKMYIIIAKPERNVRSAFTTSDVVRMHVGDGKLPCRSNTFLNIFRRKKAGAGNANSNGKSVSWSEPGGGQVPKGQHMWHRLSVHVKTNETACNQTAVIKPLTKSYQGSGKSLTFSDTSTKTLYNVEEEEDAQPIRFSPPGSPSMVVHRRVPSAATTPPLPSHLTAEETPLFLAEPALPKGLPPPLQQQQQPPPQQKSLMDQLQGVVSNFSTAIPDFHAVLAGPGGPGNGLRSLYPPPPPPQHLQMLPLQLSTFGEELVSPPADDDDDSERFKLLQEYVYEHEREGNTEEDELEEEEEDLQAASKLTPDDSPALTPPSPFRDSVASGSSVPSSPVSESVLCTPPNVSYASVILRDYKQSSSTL
Metabotropic glutamate receptor 5, sequence (P41594 whole entry): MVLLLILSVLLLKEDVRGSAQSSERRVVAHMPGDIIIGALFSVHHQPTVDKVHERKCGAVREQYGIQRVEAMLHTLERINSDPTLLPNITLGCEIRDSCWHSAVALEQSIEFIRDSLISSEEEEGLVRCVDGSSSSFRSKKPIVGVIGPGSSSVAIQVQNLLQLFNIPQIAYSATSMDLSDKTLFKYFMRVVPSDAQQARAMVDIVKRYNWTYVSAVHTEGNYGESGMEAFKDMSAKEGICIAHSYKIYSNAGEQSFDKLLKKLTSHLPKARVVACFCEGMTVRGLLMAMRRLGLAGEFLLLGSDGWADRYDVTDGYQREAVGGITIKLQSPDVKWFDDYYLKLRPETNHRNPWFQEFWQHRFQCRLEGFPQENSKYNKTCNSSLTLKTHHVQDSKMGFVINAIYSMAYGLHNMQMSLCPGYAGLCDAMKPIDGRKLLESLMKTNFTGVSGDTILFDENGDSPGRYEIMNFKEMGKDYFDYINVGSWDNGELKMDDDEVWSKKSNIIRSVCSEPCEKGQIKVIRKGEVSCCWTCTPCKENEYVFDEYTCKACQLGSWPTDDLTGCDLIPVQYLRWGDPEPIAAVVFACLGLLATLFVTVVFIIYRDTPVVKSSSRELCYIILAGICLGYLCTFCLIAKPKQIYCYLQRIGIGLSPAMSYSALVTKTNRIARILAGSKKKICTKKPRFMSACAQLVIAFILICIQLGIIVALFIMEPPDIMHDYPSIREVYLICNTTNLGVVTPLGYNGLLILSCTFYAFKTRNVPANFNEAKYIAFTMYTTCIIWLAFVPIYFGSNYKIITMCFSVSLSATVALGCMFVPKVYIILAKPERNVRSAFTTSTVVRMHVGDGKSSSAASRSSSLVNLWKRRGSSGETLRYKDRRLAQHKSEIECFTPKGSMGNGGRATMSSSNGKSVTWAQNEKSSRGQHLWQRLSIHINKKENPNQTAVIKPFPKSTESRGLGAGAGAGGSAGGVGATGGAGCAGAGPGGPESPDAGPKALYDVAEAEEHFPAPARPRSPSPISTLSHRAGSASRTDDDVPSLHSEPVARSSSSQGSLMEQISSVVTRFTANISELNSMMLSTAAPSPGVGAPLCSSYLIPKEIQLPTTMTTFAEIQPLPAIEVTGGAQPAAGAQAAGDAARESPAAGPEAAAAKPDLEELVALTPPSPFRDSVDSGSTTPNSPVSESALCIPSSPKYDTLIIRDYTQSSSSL
Metabotropic glutamate receptor 8, sequence (O00222 whole entry): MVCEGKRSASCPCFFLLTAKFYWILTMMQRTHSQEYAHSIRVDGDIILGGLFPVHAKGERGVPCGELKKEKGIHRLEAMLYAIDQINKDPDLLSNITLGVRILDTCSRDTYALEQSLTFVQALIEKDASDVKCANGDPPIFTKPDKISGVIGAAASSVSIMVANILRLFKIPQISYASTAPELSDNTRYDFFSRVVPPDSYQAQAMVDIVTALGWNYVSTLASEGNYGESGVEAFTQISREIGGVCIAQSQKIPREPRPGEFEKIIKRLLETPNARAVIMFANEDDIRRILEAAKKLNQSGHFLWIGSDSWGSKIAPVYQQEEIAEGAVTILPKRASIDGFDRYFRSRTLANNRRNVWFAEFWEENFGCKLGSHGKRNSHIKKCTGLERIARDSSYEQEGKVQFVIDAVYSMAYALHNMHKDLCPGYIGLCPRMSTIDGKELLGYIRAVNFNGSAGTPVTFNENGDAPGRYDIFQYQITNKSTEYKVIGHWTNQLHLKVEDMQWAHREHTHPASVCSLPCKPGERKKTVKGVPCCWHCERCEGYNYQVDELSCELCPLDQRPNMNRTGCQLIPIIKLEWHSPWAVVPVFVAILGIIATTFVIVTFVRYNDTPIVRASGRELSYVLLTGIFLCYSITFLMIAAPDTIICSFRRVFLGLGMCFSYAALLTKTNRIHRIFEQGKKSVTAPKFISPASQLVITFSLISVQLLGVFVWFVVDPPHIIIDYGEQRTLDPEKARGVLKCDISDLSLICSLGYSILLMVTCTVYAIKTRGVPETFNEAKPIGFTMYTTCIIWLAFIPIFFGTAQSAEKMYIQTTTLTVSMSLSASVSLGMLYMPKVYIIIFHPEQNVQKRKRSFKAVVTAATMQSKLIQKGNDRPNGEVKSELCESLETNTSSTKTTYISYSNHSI
Metabotropic glutamate receptor 2, sequence (Q14416 whole entry): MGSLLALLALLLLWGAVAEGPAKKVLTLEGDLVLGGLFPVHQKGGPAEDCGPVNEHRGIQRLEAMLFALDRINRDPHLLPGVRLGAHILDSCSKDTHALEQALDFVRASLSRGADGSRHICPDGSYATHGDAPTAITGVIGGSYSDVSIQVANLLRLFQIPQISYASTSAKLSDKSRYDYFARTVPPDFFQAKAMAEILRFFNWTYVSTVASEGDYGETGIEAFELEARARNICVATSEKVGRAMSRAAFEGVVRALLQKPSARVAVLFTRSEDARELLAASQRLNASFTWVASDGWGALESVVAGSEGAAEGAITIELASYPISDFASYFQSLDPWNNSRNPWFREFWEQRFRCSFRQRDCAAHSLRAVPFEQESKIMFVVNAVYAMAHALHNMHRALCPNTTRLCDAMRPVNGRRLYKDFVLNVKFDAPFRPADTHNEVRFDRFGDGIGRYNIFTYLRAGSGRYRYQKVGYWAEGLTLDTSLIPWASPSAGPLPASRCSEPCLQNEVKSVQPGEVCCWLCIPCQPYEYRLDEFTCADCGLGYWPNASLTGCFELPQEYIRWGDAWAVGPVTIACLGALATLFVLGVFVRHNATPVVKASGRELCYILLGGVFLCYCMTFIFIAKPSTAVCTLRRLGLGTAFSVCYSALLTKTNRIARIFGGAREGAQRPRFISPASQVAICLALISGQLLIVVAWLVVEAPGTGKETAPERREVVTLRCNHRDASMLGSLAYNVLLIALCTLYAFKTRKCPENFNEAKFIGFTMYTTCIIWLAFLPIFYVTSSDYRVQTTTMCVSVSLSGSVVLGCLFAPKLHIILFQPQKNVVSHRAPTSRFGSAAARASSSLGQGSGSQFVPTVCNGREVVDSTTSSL

SMILES: Cc1c(-c2ccc3ccccc3c2)nnn1-c1cccnc1
IC50 [1]: 300 nM

SMILES: Cc1c(-c2ccc(C(=O)N(C)C(C)C)cc2)nnn1-c1cccnc1
IC50 [1]: 880 nM

SMILES: Cc1c(-c2cccc(C(=O)OC(C)C)c2)nnn1-c1cccnc1
IC50 [1]: 2400 nM

SMILES: Cc1c(-c2ccc3c(c2)CCC3=O)nnn1-c1cccnc1
IC50 [1]: 69 nM

SMILES: Cc1c(-c2ccc(C(=O)NC(C)C)cc2)nnn1-c1cccnc1
IC50 [1]: 210 nM

SMILES: Cc1c(-c2ccc(C(=O)N3CCCC3)cc2)nnn1-c1cccnc1
IC50 [1]: 1800 nM

SMILES: CC(=O)c1ccc(-c2nnn(-c3cccnc3)c2C)cc1
IC50 [1]: 470 nM

SMILES: Cc1c(-c2ccc3c(c2)CN(C(C)C)C3=O)nnn1-c1ccc(F)cc1F
IC50 [7]: > 10000 nM
IC50 [8]: > 10000 nM
IC50 [9]: 3.6 nM
IC50 [10]: > 10000 nM
bioavailability [11]: 46%
half-life [12]: 42 min
clearance [13]: 20 mL/min/kg
Activity (Rattus norvegicus [14]): Active
Activity (Rattus norvegicus [15]): inactive
Drug uptake (Brain): 0.45 nmol/g
concentration at 0.5 h (Mus musculus): 170 nM

SMILES: Cc1c(C2=CCN(C(=O)N(C)C(C)C)CC2)nnn1-c1cccnc1F
IC50 [2]: > 10000 nM
half-life [5]: 12 min

SMILES: Cc1c(-c2ccc(C(=O)c3ccccc3)cc2)nnn1-c1cccnc1
IC50 [1]: 3900 nM

SMILES: Cc1c(-c2ccc3[nH]ccc3c2)nnn1-c1cccnc1
IC50 [1]: 250 nM

SMILES: CCC(=O)c1ccc(-c2nnn(-c3cccnc3)c2C)cc1
IC50 [1]: 170 nM

SMILES: Cc1nc2cc(-c3nnn(-c4cccnc4)c3C)ccc2s1
IC50 [1]: 1500 nM

The next lines start with the values.

IC50 [1]: 22 nM
SMILES: Cc1c(-c2ccc(C(=O)C3CC3)cc2)nnn1-c1cccnc1

IC50 [1]: 33 nM
SMILES: Cc1c(-c2ccc(C(=O)OC(C)C)cc2)nnn1-c1cccnc1

IC50 [1]: 3.5 nM
IC50 [2]: 5400 nM
logD [3]: 1.9
bioavailability [4]: 100%
half-life [5]: 36 min
clearance [6]: 8.1 mL/min/kg
SMILES: Cc1c(-c2ccc3c(c2)CN(C2CC2)C3=O)nnn1-c1cccnc1F

IC50 [1]: 3.3 nM
IC50 [2]: 1100 nM
logD [3]: 1.8
bioavailability [4]: 62%
half-life [5]: 18 min
clearance [6]: 19 mL/min/kg
SMILES: CCN1Cc2cc(-c3nnn(-c4cccnc4F)c3C)ccc2C1=O

IC50 [1]: 4.9 nM
SMILES: Cc1c(-c2ccc3ncccc3c2)nnn1-c1cccnc1

IC50 [1]: 5.5 nM
IC50 [2]: 2300 nM
logD [3]: 2.2
bioavailability [4]: 96%
half-life [5]: 132 min
clearance [6]: 5.9 mL/min/kg
SMILES: Cc1c(-c2ccc3c(c2)CN(C(C)C)C3=O)nnn1-c1cccnc1F

IC50 [1]: 11 nM
SMILES: Cc1c(-c2ccc3c(c2)CC(C)(C)C3=O)nnn1-c1cccnc1

IC50 [1]: 2.6 nM
SMILES: Cc1c(-c2ccc3c(c2)CC(C2CC2)C3=O)nnn1-c1cccnc1 (stereo not drawn)

IC50 [1]: 3.6 nM
IC50 [2]: 2800 nM
logD [3]: 2.3
bioavailability [4]: 100%
half-life [5]: 60 min
clearance [6]: 5.5 mL/min/kg
SMILES: CCCN1Cc2cc(-c3nnn(-c4cccnc4F)c3C)ccc2C1=O

Reference: ChEMBL document CHEMBL1155999, “Discovery and biological profile of isoindolinone derivatives as novel metabotropic glutamate receptor 1 antagonists: a potential treatment for psychotic disorders” (Bioorg Med Chem Lett, 2009)
